This is a sample that favours compounds with a hit; in the whole collection about 4.4% have one here.
AHR act: AHR activators, primary screen, cell-based, luminescence, luciferase reporter, human; actives 2.5% (n = 320,000); AHR-responsive luciferase reporter cells; activation, % at 5 µM; Aryl hydrocarbon receptor (Homo sapiens), P35869; AID 2796, 2010; in the data active means activation above about 47%;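 further: 0% = vehicle wells and 100% = reference agonist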
Target sequence (P35869 whole entry, looked up): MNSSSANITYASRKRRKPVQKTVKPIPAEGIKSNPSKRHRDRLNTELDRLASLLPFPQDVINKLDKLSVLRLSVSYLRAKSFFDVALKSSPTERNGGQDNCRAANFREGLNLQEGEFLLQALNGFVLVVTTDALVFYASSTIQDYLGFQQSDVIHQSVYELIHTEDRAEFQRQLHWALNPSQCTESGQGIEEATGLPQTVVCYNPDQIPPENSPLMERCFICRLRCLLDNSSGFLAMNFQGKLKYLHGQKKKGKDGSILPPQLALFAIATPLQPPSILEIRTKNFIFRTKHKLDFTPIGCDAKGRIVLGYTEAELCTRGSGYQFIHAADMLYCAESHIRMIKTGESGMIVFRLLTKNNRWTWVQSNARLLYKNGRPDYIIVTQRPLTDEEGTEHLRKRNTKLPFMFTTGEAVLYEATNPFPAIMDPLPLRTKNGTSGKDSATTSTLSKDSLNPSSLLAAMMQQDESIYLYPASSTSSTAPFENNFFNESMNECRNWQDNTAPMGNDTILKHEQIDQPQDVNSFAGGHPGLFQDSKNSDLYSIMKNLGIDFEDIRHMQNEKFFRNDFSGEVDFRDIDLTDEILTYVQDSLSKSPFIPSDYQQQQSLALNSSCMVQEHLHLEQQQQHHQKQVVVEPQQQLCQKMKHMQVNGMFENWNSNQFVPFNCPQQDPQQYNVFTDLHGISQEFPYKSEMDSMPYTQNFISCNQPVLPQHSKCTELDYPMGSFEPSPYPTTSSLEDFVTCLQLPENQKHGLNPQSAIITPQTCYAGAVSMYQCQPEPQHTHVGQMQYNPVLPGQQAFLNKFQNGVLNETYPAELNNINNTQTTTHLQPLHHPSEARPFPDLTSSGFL
Tb MetRS inh: T. brucei MetRS inhibitors, primary screen, biochemical, luminescence; methionyl-tRNA synthetase (Trypanosoma brucei brucei); purified T. brucei MetRS, ATP depletion, Kinase-Glo luminescence; inhibition, % at 11.9 µM; actives 0.4% (n = 360,000);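 active means inhibition above a per-plate cutoff of the control wells' mean inhibition plus 3 SD, cut at about 5.5% in these data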;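 further: 0% = DMSO wells median and 100% = median of wells with control inhibitor compound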
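Assay system: T. brucei methionyl-tRNA synthetase, purified | Medium: HEPES buffer with MgCl2, KCl, DTT, spermine, BSA, pyrophosphatase | Compound: 11.9 µM single point | Incubation: 15 min enzyme-compound preincubation, 2 h reaction, 10 min detection, 25 °C | Measured by: Kinase-Glo luciferase luminescence reporting remaining unconsumed ATP | Measure: % inhibition normalized to control-well medians | Replication: Singlicate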
m5-HT2A agonist: mouse Htr2a agonists via beta-arrestin recruitment, primary screen, cell-based, luminescence. 5-hydroxytryptamine receptor 2A (Mus musculus), P35363. CHO-K1 mHTR2A beta-arrestin complementation; percent of 30 µM serotonin response. activation, % at 7.6 µM. actives 0.66% (n = 360,000). AID 624169, 2012;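 active means activation above a run cutoff, the mean activation of all tested compounds plus 3 SD, cut at about 14% in these data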;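 further: 0% = plate median of compound wells and 100% = 30 µM serotonin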
MsrA inhibitor: bovine MsrA enzyme inhibitors, primary screen, biochemical, absorbance, HTS | Methionine sulfoxide reductase A (Bos taurus) | AID 651718, 2012 | inhibition, % at 15.5 µM | purified bovine MsrA, absorbance read-out | actives 0.75% (n = 360,000); in the data active means inhibition above about 4.5%;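 further: 0% = vehicle wells with enzyme and 100% = reference inhibitor wells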
AI-2 QS mod: Vibrio harveyi AI-2 quorum sensing modulators, primary screen, JMH597 strain, luminescence/OD600 ratio | actives 0.4% (n = 300,000) | Vibrio harveyi JMH597 AI-2 luminescence/OD600 ratio, 9 h; stronger effect = lower value; strain lacks LuxN and CqsS sensors; 0 = neutral-control median | activity change, % at 7.5 µM | AID 2094, 2009; in the data active means activity change below about -75%, passing the limit was not always enough; inconclusive means no clear call, values can overlap the other calls;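 further: luminescence divided by OD600 gain over 9 h not by final OD600 alone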
bovine MsrA act: bovine MsrA enzyme activators, primary screen, biochemical, absorbance, HTS; AID 602163, 2012; purified bovine MsrA, absorbance read-out; Methionine sulfoxide reductase A (Bos taurus); activation, % at 10.6 µM; actives 0.3% (n = 360,000); in the data active means activation above about 7.5%;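 further: 0% = vehicle and 100% = reference activator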
* hit, by the source's call; ? = inconclusive; · = not tested or not shown.

SMILES | AHR act | Tb MetRS inh | m5-HT2A agonist | MsrA inhibitor | AI-2 QS mod | bovine MsrA act
c1ccc(-c2cc3c(nn2)CCc2nonc2-3)cc1 | 57.2* | -0.7 | 1.2 | 0.4 | 9.5 | -2.2
O=C(NC(=S)Nc1cc(-c2nc3ccccc3[nH]2)ccc1Cl)c1ccc2c(c1)OCO2 | 83.6* | -1.1 | 3.9 | 1.3 | 12.7 | 0.5
COCc1cc(C)nc2sc(C(=O)N3CCCC3)c(N)c12 | 75.8* | -0.6 | 7.3 | 0.7 | 13.6 | -2.1
NS(=O)(=O)c1ccc(CCNCC(=O)NCc2ccccc2Cl)cc1 | 0.3 | 0.9 | -1.1 | -0.9 | 12.5 | -1.9
COc1ccc(C(=O)NNC(=S)NC(=O)c2cccs2)cc1 | 4.8 | 1.0 | -6.7 | 1.7 | -81.5* | 0.1
O=C(O)C1Cc2ccccc2-c2ccccc2C1 | 0.2 | -0.3 | -0.5 | 0.6 | 11.7 | -0.4
Cc1cc(C(=O)CCl)c(C)n1CCc1ccccc1 | 60.6* | · | · | 0.9 | 38.4 | ·
CCCc1c(C(=O)N/N=C/c2cccs2)nnn1-c1nonc1N | 61.3* | -0.2 | 2.4 | 1.7 | -0.8 | -3.8
COc1cc2c(cc1OC)[C@](C)(c1ccccc1)C[C@@H]2NCC=C(C)C | · | · | · | -0.7 | · | ·
COc1ccc(C2CC(=O)C(c3cccc(C)c3)=CN2Cc2ccccc2)cc1 (centres undefined) | · | · | · | 4.2 | · | ·
COc1cccc2sc(Nc3nc(-c4ccccn4)cs3)nc12 | 39.5 | -0.4 | -8.2 | · | 8.8 | -3.5
CC(C)C1CCN(C(=O)C2CCC(=O)N(CCc3ccc(Cl)cc3)C2)CC1 (centres undefined) | -2.3 | -0.3 | 0.4 | -0.1 | 53.8 | -0.8
COc1ccc2nc(N=Nc3ccc(O)c4ccccc34)sc2c1 | 73.0* | -0.5 | -1.0 | 0.1 | 23.2 | -5.5
O=C(NCCc1nc2ccccc2[nH]1)/C(=C/c1ccc(F)cc1)NC(=O)c1ccco1 | -0.4 | 3.4 | -4.5 | -1.3 | -1.0 | -3.4
CCC(C)(C)n1nnnc1CN1CCC(c2nc3ccc(C)cc3[nH]2)CC1 | 16.1 | 3.4 | -1.1 | -0.7 | 18.1 | -10.3
COc1ccc(-c2[nH]c(-c3cccc(OC)c3)nc2SCC(=O)NC2CCCC2)cc1 | 64.6* | -0.3 | -10.5 | -1.4 | 36.7 | -1.5
CCSc1c([N+](=O)[O-])c(=O)n(-c2ccccc2)c2ccccc12 | 2.0 | -0.1 | -1.7 | 1.4 | 5.3 | -2.5
CCCn1c(NC(=O)c2ccc(F)cc2)nc2ccccc21 | 52.8* | 0.0 | 0.1 | -0.4 | 18.5 | -4.6
COc1ccc(C=NNC(=S)NN=Cc2ccc(OC)c(OC)c2)cc1OC | · | -0.4 | -8.5 | 5.7* | · | 1.2
O=C(CCCc1ccccc1)Nc1ccnn1C1CCN(Cc2ccc(CO)o2)CC1 | 5.5 | -0.6 | 2.8 | -0.2 | 29.0 | -10.1
O=C(N[C@H](C(=O)N1CCC[C@H]1C(=O)NCCc1ccccc1Cl)C1CCCCC1)c1ccccc1 | · | · | · | 0.0 | · | ·
Cc1ccc(S(=O)(=O)NNC(=O)c2ccc(NC(=O)C3CC3)cc2)cc1 | · | -0.1 | -5.5 | 0.6 | 34.3 | 3.0
O=C(NCCCn1ccnc1)c1ccc2ccccc2c1 | 60.0* | -0.3 | -8.7 | -0.9 | 5.0 | -3.3
Cc1cc(C)n2c(=O)c3ccc(Cl)cc3nc2c1C#N | 27.7 | -0.1 | -4.0 | 0.5 | -0.7 | -2.0
COc1ccc(C)c2sc(NC(=O)CCS(=O)(=O)c3ccccc3)nc12 | 52.3* | -0.6 | 3.4 | -0.3 | 15.0 | -1.9
SMILES | AHR act | Tb MetRS inh | m5-HT2A agonist | MsrA inhibitor | AI-2 QS mod | bovine MsrA act
CC1(C)CC(Cc2ccccc2C(F)(F)F)N(C(=O)OC(C)(C)C)C1 (centres undefined) | · | -0.1 | -3.9 | -0.4 | · | ·
COc1cc(/C=N/Nc2nnc3c(n2)[nH]c2ccccc23)ccc1O | 10.1 | -0.3 | -3.0 | 4.6* | 27.9 | -2.6
O=C(CN(c1ccc(F)cc1)S(=O)(=O)c1ccccc1)N1CCOCC1 | 3.0 | 0.2 | 3.7 | 0.3 | -7.4 | -2.0
O=C(CCS(=O)(=O)c1ccccc1)Nc1ccc(S(=O)(=O)Nc2nccs2)cc1 | -0.3 | 0.3 | 2.4 | 1.0 | · | -9.3
CC(=O)Nc1ccc2nc(-c3ccccn3)[nH]c2c1 | 35.1 | -1.1 | 2.4 | 1.5 | 13.0 | -13.1
COc1ccc(NC(=O)CC2Nc3cc(C)c(C)cc3NC2=O)c([N+](=O)[O-])c1 (centres undefined) | 61.2* | -0.7 | 7.0 | -0.5 | 11.1 | -7.7
Cc1ccc(NC(=O)CN2C(=O)NC3(CCc4ccccc43)C2=O)cc1Cl (centres undefined) | 5.4 | -0.6 | 1.1 | 2.4 | -90.5* | -4.2
Cc1cc(NC(=O)CSc2nc3sc(C)c(C)c3c(=O)n2C2CCCC2)no1 | 3.7 | -0.6 | 16.9* | 0.3 | 22.8 | -3.1
O=C(COC(=O)CCc1ccccc1)NNC(=O)c1ccccc1 | -0.9 | -0.3 | 1.0 | 0.7 | · | -3.4
CSc1ccccc1C(=O)Nc1ccc2c(c1)OCO2 | 54.0* | -0.8 | 7.8 | 0.5 | 28.2 | -1.9
COc1ccc(CCNc2oc(-c3ccc(C)cc3)nc2C#N)cc1OC | 68.7* | 1.5 | 3.0 | 0.6 | 24.8 | -3.2
Cc1ccc(C(=O)Cn2c(C(=O)O)cc3ccccc32)cc1 | 59.2* | -2.2 | 3.7 | -1.4 | 28.1 | -7.1
Cc1nc(-c2ccncc2)sc1C(=O)Nc1ccc(Br)cc1 | 62.0* | 0.0 | -1.3 | 2.5 | 12.6 | -2.0
C/C(=N\NC(=O)c1ccncc1)c1ccc(N(C)C)cc1 | 6.4 | 0.2 | -0.8 | 4.7* | 7.6 | -5.1
COc1cc(/C=N/Nc2nncn2/N=C/c2ccc(O)c(OC)c2)ccc1O | 15.1 | -1.1 | -1.8 | 4.6* | 16.8 | 5.3
O=C(CSCc1cccc(Cl)c1)OCc1nc2ccsc2c(=O)[nH]1 | 1.5 | -0.3 | -0.7 | 0.5 | 33.8 | -6.5
CCOc1ccccc1N(CC(=O)Nc1ccc2c(c1)OCO2)S(C)(=O)=O | 69.4* | -0.1 | -2.5 | 0.0 | 4.7 | 1.0
Cn1cccc1CNC(=O)Nc1ccccc1 | 4.1 | -0.8 | 0.7 | 0.8 | -19.2 | -11.9
COc1ccc(-c2cc(C(F)(F)F)c3c(N)c(C(=O)NCCSC)sc3n2)cc1 | 61.6* | -0.4 | -0.1 | 0.2 | 1.1 | -3.1
Cc1c(N=Cc2nc3ccccc3[nH]2)c(=O)n(-c2ccccc2)n1C | 24.4 | -0.4 | -2.2 | 3.7 | -6.4 | -4.8
CN(C)c1ccc(NC(=O)Nc2csc3ccccc23)cc1 | 72.2* | -0.4 | -4.4 | -0.1 | 5.9 | -2.3
CCCCCC1C(C(=O)OCC)C(=O)NC1(C(=O)OCC)C(=O)OCC (centres undefined) | · | -0.3 | -1.0 | -0.7 | · | -0.4
O=C1CCC(C(=O)OCC(=O)N2N=C3/C(=C/c4ccccc4)CCCC3C2c2ccccc2)N1 (centres undefined) | 72.7* | -0.1 | -5.3 | -0.5 | -3.7 | 2.5
COc1ccc(/C=N/Nc2nnc(Cc3ccccc3)c(=O)[nH]2)cc1 | 3.7 | -0.5 | 2.4 | 1.0 | -6.7 | -0.8
